Paper PMC12329029 (Scientific Reports, 2025)

How the values were obtained:
MCF-7 = conditions: read-out: activity against MCF-7 breast cancer cells in vitro; cited from earlier work
[1] = tested on: p53 tumour suppressor in MDA-MB-231 cells; assay: p53 concentration in cell lysates; type: cell-based, human; conditions: 20 µM, 24 h
How it was run: (§1)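 MDA-MB-231 cells were grown in DMEM with 10% FBS and 1% penicillin/streptomycin at 37 °C, 5% CO2. They were reseeded in phenol-red-free DMEM with 10% CPSR1, used near 80% confluence and exposed to 20 µM for 24 h; untreated cells were the control. Cells were trypsinised, washed thrice in cold PBS, spun at 1000× g for 5 min at 4 °C, and 1.5 × 10^6 cells were lysed. Supernatants were frozen at −70 °C. Target protein was measured by antibody-precoated high-sensitivity kit. Three independent experiments in duplicate; one-way ANOVA with Tukey test.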

[2] = tested on: proapoptotic Bax in MDA-MB-231 cells; assay: Bax concentration in cell lysates; type: cell-based, human; conditions: 20 µM, 24 h
How it was run: as §1

[3] = tested on: Akt protein in MDA-MB-231 cells; assay: Akt concentration in cell lysates; type: cell-based, human; conditions: 20 µM, 24 h, control 8.22 U/mL
How it was run: as §1

For `CC(=O)OC1CCC2(C)C(CCC3(C)C2CC=C2C4CC(C)(C)CCC4(C(=O)n4ccc(=O)[nH]c4=O)CCC23C)C1(C)C` (stereo not drawn) [1-[(3β)-3-(acetyloxy)-28-oxoolean-12-en-28-yl]-2,4(1 H,3 H)-pyrimidinedione], the IC50 (MCF-7) is given as less than 100 nM.
For `C[C@H]1[C@H](C)CC[C@]2(C(=O)O)CC[C@]3(C)C(=CC[C@@H]4[C@@]5(C)CC[C@H](O)C(C)(C)[C@@H]5CC[C@]43C)[C@H]12` [Ursolic acid 1, Ursolic acid], the “change of p53 level vs control” value [1] was “increased the p53 concentration, but the values were statistically insignificant”, the “concentration of Bax” value [2] was 760 pg/mL and the “concentration of Akt” value [3] was 4.49 U/mL.
